Data: paper PMC4764504 (Journal of medicinal chemistry, 2015)
Where “and” joins values, the source holds several entries; their conditions need not be identical. Identical values can stand only once.

Experiments:
[1] = test system: DBT glioma cells; test: Competitive amino acid cell uptake assays; assay type: cell-based, mouse; settings: 60 s, 37 °C
Summary of the method: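 Mouse DBT glioma cells were seeded at 1 × 10⁵ cells/well and grown 48 h in 10% FBS DMEM under 5% CO₂. Cells were washed twice in 37 °C buffer, then exposed for 60 s at 37 °C, pH 7.40, to the radiotracer. Buffers were Na phosphate-buffered saline or choline-substituted Na-free buffer. Controls had 10 mM sucrose; BCH was 10 mM. Cells were washed with ice-cold buffer, lysed in 0.2% SDS/0.2 M NaOH, γ-counted, and normalized to added activity and BCA protein. Values are % of control, triplicate × two plates.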

[2] = test system: BALB/c Mice with Subcutaneous Flank DBT Tumors; test: Whole body biodistribution in mice with subcutaneous DBT gliomas; assay type: in vivo, mouse; settings: for biodistribution, tumor uptake: subcutaneous DBT tumor
Summary of the method: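 Male BALB/c mice carried subcutaneous flank DBT tumors (5 × 10⁵ cells) and were used at day 14. Under 1% isoflurane–oxygen, each received ~56 μCi (2.07 MBq) of ⁷⁶Br-labelled or 45 μCi (1.67 MBq) of ¹²³I-labelled test compound by tail vein in 0.9% saline. Mice were killed at 5 min, 30 min, 1, 3 and 24 h (n = 4 per time). Tissues were weighed and γ-counted with decay correction, giving % ID/g.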

In the case of `C[C@](N)(/C=C/[123I])C(=O)O` [[^123I]8, (S)-amino-2-methyl-4-[^123I]iodo-3-(E)-butenoic acid, reference compound], the “uptake relative to control” value ([1]; Na BCH condition (BCH 10 mM, system L inhibitor, sodium buffer)) is reported as 39 ± 12%, the “uptake compared to sodium control” value ([1]; choline + BCH (sodium-free, Cho-BCH)) is reported as 31 ± 12% and the “uptake compared to the sodium control” value ([1]; choline control (sodium-free, Cho-sucrose)) is reported as 33 ± 6.6%. The “uptake relative to the control” value ([1]; in the presence of MeAIB (10 mM, system A inhibitor), sodium buffer) was 25 ± 3.4%, the “biodistribution, blood” value ([2]; 5 min after i.v. injection) was 3.86 ± 0.50 % ID/g and the “biodistribution, blood” value ([2]; 30 min after i.v. injection) was 1.07 ± 0.16 % ID/g. The “biodistribution, blood” value ([2]; 1 h after i.v. injection) was 0.37 ± 0.05 % ID/g, the “biodistribution, blood” value ([2]; 3 h after i.v. injection) was 0.07 ± 0.02 % ID/g and the “biodistribution, blood” value ([2]; 24 h after i.v. injection) was 0.0005 ± 0.0000 % ID/g. For the same compound, the “biodistribution, bone” value ([2]; 5 min after i.v. injection) was 1.94 ± 0.28 % ID/g, the “biodistribution, bone” value ([2]; 30 min after i.v. injection) was 1.20 ± 0.21 % ID/g and the “biodistribution, bone” value ([2]; 1 h after i.v. injection) was 0.55 ± 0.39 % ID/g. The “biodistribution, bone” value ([2]; 3 h after i.v. injection) was 0.39 ± 0.35 % ID/g, the “biodistribution, bone” value ([2]; 24 h after i.v. injection) was 0.0042 ± 0.0020 % ID/g and the “biodistribution, brain” value ([2]; 5 min after i.v. injection) was 0.27 ± 0.03 % ID/g. The “biodistribution, brain” value ([2]; 30 min after i.v. injection) was 0.17 ± 0.04 % ID/g, the “biodistribution, brain” value ([2]; 1 h after i.v. injection) was 0.27 ± 0.35 % ID/g and the “biodistribution, brain” value ([2]; 3 h after i.v. injection) was 0.07 ± 0.00 % ID/g. The “biodistribution, brain” value ([2]; 24 h after i.v. injection) was 0.0010 ± 0.0003 % ID/g, the “biodistribution, fat” value ([2]; 5 min after i.v. injection) was 0.87 ± 0.26 % ID/g and the “biodistribution, fat” value ([2]; 30 min after i.v. injection) was 0.22 ± 0.09 % ID/g. The “biodistribution, fat” value ([2]; 1 h after i.v. injection) was 0.19 ± 0.07 % ID/g, the “biodistribution, fat” value ([2]; 3 h after i.v. injection) was 0.04 ± 0.01 % ID/g and the “biodistribution, heart” value ([2]; 5 min after i.v. injection) was 2.30 ± 0.02 % ID/g. For the same compound, the “biodistribution, heart” value ([2]; 30 min after i.v. injection) was 1.78 ± 0.35 % ID/g, the “biodistribution, heart” value ([2]; 1 h after i.v. injection) was 0.90 ± 0.06 % ID/g and the “biodistribution, heart” value ([2]; 3 h after i.v. injection) was 0.18 ± 0.05 % ID/g. For the same compound, the “biodistribution, heart” value ([2]; 24 h after i.v. injection) was 0.0005 ± 0.0005 % ID/g, the “biodistribution, kidney” value ([2]; 5 min after i.v. injection) was 31.27 ± 6.91 % ID/g and the “biodistribution, kidney” value ([2]; 30 min after i.v. injection) was 9.90 ± 3.24 % ID/g. For the same compound, the “biodistribution, kidney” value ([2]; 1 h after i.v. injection) was 2.68 ± 0.55 % ID/g, the “biodistribution, kidney” value ([2]; 3 h after i.v. injection) was 0.39 ± 0.09 % ID/g and the “biodistribution, kidney” value ([2]; 24 h after i.v. injection) was 0.0032 ± 0.0017 % ID/g. For the same compound, the “biodistribution, liver (all)” value ([2]; 5 min after i.v. injection) was 2.83 ± 0.25 % ID/g, the “biodistribution, liver (all)” value ([2]; 30 min after i.v. injection) was 0.91 ± 0.20 % ID/g and the “biodistribution, liver (all)” value ([2]; 1 h after i.v. injection) was 0.25 ± 0.03 % ID/g. For the same compound, the “biodistribution, liver (all)” value ([2]; 3 h after i.v. injection) was 0.07 ± 0.02 % ID/g, the “biodistribution, liver (all)” value ([2]; 24 h after i.v. injection) was 0.0006 ± 0.0002 % ID/g and the “biodistribution, lung” value ([2]; 5 min after i.v. injection) was 3.54 ± 0.31 % ID/g. The “biodistribution, lung” value ([2]; 30 min after i.v. injection) was 1.01 ± 0.28 % ID/g, the “biodistribution, lung” value ([2]; 1 h after i.v. injection) was 0.33 ± 0.06 % ID/g and the “biodistribution, lung” value ([2]; 3 h after i.v. injection) was 0.06 ± 0.02 % ID/g. For the same compound, the “biodistribution, lung” value ([2]; 24 h after i.v. injection) was 0.0007 ± 0.0006 % ID/g, the “biodistribution, muscle” value ([2]; 5 min after i.v. injection) was 1.65 ± 0.05 % ID/g and the “biodistribution, muscle” value ([2]; 30 min after i.v. injection) was 1.41 ± 0.22 % ID/g. For the same compound, the “biodistribution, muscle” value ([2]; 1 h after i.v. injection) was 0.68 ± 0.17 % ID/g, the “biodistribution, muscle” value ([2]; 3 h after i.v. injection) was 0.12 ± 0.06 % ID/g and the “biodistribution, muscle” value ([2]; 24 h after i.v. injection) was 0.0011 ± 0.0006 % ID/g. For the same compound, the “biodistribution, pancreas” value ([2]; 5 min after i.v. injection) was 29.26 ± 8.15 % ID/g, the “biodistribution, pancreas” value ([2]; 30 min after i.v. injection) was 21.03 ± 4.38 % ID/g and the “biodistribution, pancreas” value ([2]; 1 h after i.v. injection) was 5.75 ± 1.20 % ID/g. The “biodistribution, pancreas” value ([2]; 3 h after i.v. injection) was 0.99 ± 0.46 % ID/g, the “biodistribution, pancreas” value ([2]; 24 h after i.v. injection) was 0.0052 ± 0.0021 % ID/g and the “biodistribution, spleen” value ([2]; 5 min after i.v. injection) was 3.92 ± 0.99 % ID/g. For the same compound, the “biodistribution, spleen” value ([2]; 30 min after i.v. injection) was 2.23 ± 0.34 % ID/g, the “biodistribution, spleen” value ([2]; 1 h after i.v. injection) was 0.68 ± 0.12 % ID/g and the “biodistribution, spleen” value ([2]; 3 h after i.v. injection) was 0.15 ± 0.05 % ID/g. For the same compound, the “biodistribution, spleen” value ([2]; 24 h after i.v. injection) was 0.0012 ± 0.0010 % ID/g, the “biodistribution, tumor uptake” value ([2]; 5 min after i.v. injection) was 2.8 ± 0.8 % ID/g and 2.78 ± 0.83 % ID/g and the “biodistribution, tumor uptake” value ([2]; 30 min after i.v. injection) was 2.7 ± 0.6 % ID/g and 2.68 ± 0.56 % ID/g. For the same compound, the “biodistribution, tumor uptake” value ([2]; 1 h after i.v. injection) was 1.53 ± 0.66 % ID/g, the “biodistribution, tumor uptake” value ([2]; 3 h after i.v. injection) was 0.65 ± 0.16 % ID/g and the “biodistribution, tumor uptake” value ([2]; 24 h after i.v. injection) was 0.0012 ± 0.0007 % ID/g. The “biodistribution, thyroid” value ([2]; thyroid, 5 min after i.v. injection) was 2.51 ± 0.39 % ID/g, the thyroid uptake ([2]; thyroid, 5 min after injection) was 2.5 ± 0.4 % ID/organ and the “biodistribution, thyroid” value ([2]; thyroid, 30 min after i.v. injection) was 1.38 ± 0.38 % ID/g. For the same compound, the “biodistribution, thyroid” value ([2]; thyroid, 1 h after i.v. injection) was 0.97 ± 0.28 % ID/g, the “biodistribution, thyroid” value ([2]; thyroid, 3 h after i.v. injection) was 0.65 ± 0.29 % ID/g and the thyroid activity ([2]; thyroid, 3 h after injection) was “approximately 0.7 % ID/organ”. The “biodistribution, thyroid” value ([2]; thyroid, 24 h after i.v. injection) was 0.6527 ± 0.2135 % ID/g, the thyroid activity ([2]; thyroid, 24 h after injection) was “approximately 0.7 % ID/organ” and the “thyroid activity as share of the administered activity” value ([2]; thyroid, 24 h after injection) was “less than 1%”.
